Measurements reported in ChEMBL document CHEMBL1145115, “SAR analysis of adenosine diphosphate (hydroxymethyl)pyrrolidinediol inhibition of poly(ADP-ribose) glycohydrolase” (J Med Chem, 2003).
Values joined by “and” are separate entries in the source; they are usually repeats but may differ in a detail not shown here. Equal values may be shown once.

Key:
[1] = target: T1, Poly(ADP-ribose) glycohydrolase (Bos taurus, UniProt O02776); assay: (§1) The compound was tested for its ability to inhibit recombinant bovine polyadenosine diphosphoribose glycohydrolase catalytic fragment (rPARG-CF)
Procedure, shortened: (§2)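 PARG activity was measured with 10 µM [α-32P]ADP-ribose polymers as substrate and varying inhibitor concentrations, with an inhibitor-free control. Enzyme was 0.25 ng of bovine thymus PARG, purified with a Red-Sepharose step, or 5 ng of rPARG-CF. Runs were done at least in triplicate. IC50 came from a sigmoidal fit of % activity against log[inhibitor].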

[2] = target: Poly(ADP-ribose) glycohydrolase (Bos taurus) (UniProt O02776); assay: as §1; procedure, shortened: as §2
[3] = target: T1, Poly(ADP-ribose) glycohydrolase; assay: (§3) The compound was tested for its ability to inhibit bovine thymus polyadenosine diphosphoribose glycohydrolase (bPARG); procedure, shortened: as §2
[4] = target: Poly(ADP-ribose) glycohydrolase (Bos taurus) (UniProt O02776); assay: as §3; procedure, shortened: as §2

Sequence of Poly(ADP-ribose) glycohydrolase (Bos taurus) (O02776 whole entry): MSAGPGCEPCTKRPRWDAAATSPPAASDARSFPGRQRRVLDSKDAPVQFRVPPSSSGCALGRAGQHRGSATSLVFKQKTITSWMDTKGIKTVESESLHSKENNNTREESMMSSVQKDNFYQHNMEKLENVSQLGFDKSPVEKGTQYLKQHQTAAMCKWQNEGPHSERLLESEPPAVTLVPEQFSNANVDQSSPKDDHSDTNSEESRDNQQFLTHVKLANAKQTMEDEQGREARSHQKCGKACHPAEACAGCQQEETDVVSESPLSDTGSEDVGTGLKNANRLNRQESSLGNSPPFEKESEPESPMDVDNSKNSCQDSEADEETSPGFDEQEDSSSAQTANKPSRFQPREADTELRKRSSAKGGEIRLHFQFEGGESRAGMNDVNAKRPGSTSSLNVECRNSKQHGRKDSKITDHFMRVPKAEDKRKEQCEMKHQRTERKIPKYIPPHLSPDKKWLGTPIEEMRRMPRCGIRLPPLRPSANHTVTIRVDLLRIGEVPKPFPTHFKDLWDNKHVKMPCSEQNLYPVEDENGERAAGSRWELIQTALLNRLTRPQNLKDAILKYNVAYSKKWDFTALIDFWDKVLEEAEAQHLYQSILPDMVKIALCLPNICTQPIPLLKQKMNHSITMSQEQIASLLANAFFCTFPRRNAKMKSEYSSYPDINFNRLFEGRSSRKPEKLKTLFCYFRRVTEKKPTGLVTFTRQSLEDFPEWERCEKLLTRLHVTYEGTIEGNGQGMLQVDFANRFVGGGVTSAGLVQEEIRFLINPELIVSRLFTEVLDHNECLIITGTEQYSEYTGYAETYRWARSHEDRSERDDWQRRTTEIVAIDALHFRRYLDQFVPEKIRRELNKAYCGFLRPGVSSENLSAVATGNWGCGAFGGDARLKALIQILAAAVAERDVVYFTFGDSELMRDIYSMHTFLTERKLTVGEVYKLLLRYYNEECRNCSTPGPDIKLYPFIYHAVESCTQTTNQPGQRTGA
T1 sequence (O02776 whole entry, the tested form may be a part): as the sequence (O02776 whole entry) above

| SMILES | IC50 [1] | Log IC50 [2] [µM] | IC50 [3] [µM] | Log IC50 [4] [µM] |
| --- | --- | --- | --- | --- |
| [N-]=[N+]=Nc1nc2c(N)ncnc2n1C1O[C@H](COP(=O)(O)OP(=O)(O)OC[C@H]2NC[C@H](O)[C@@H]2O)[C@@H](O)[C@H]1O (stereo partly drawn) | 0.44 µM |  | 0.39 |  |
| Nc1nc2c(ncn2C2O[C@H](COP(=O)(O)OP(=O)(O)OCC3NC[C@H](O)[C@@H]3O)[C@@H](O)[C@H]2O)c(=O)[nH]1 (stereo partly drawn) | 970 µM |  | > 1000 |  |
| [N-]=[N+]=Nc1nc(N)c2ncn(C3O[C@H](COP(=O)(O)OP(=O)(O)OC[C@H]4NC[C@H](O)[C@@H]4O)[C@@H](O)[C@H]3O)c2n1 (stereo partly drawn) | 148 µM | 2.17 | 290 | 2.45 |
| Nc1ncnc2c1ncn2[C@@H]1O[C@H](CO[P@](=O)(O)O[P@@](=O)(O)OC[C@H]2NC[C@H](O)[C@@H]2O)[C@@H](O)[C@H]1O [ADENOSINE DIPHOSPHATE (HYDROXYMETHYL)PYRROLIDINEDIOL] | 1.4 µM and 1 µM |  | 0.33 |  |
| Nc1ncnc2c1nc(NCCCCCCNC(=O)C(F)(F)F)n2C1O[C@H](COP(=O)(O)OP(=O)(O)OC[C@H]2NC[C@H](O)[C@@H]2O)[C@@H](O)[C@H]1O (stereo partly drawn) | 570 µM | 2.75 |  |  |
| Nc1ncnc2c1nc(Sc1ccc(Cl)cc1)n2C1O[C@H](COP(=O)(O)OP(=O)(O)OC[C@H]2NC[C@H](O)[C@@H]2O)[C@@H](O)[C@H]1O (stereo partly drawn) | 120 µM | 2.07 |  |  |

Other lines, results leading:

| IC50 [1] | Log IC50 [2] [µM] | IC50 [3] [µM] | Log IC50 [4] [µM] | SMILES |
| --- | --- | --- | --- | --- |
| 9.5 µM | 0.97 |  |  | NCCCCCCNc1nc2c(N)ncnc2n1C1O[C@H](COP(=O)(O)OP(=O)(O)OC[C@H]2NC[C@H](O)[C@@H]2O)[C@@H](O)[C@H]1O (stereo partly drawn) |
| 4.2 µM | 0.623 | 3.07 | 0.48 | Nc1ncnc2c1ncn2C1O[C@H](COP(=O)(O)OP(=O)(O)OCC2C[C@@H](O)CN2)[C@@H](O)[C@H]1O (stereo partly drawn) [ADENOSINE DIPHOSPHATE (HYDROXYMETHYL)PYRROLIDINE MONOALCOHOL] |
|  | 2.99 |  | > 3 | Nc1nc(O)c2ncn(C3O[C@H](COP(=O)(O)OP(=O)(O)OCC4NC[C@H](O)[C@@H]4O)[C@@H](O)[C@H]3O)c2n1 (stereo partly drawn) |
| 510 µM | 2.71 |  |  | CCCCCCNc1ncnc2c1ncn2C1O[C@H](COP(=O)(O)OP(=O)(O)OCC2NC[C@H](O)[C@@H]2O)[C@@H](O)[C@H]1O (stereo partly drawn) |
| 63 µM | 1.8 | 19.2 | 1.28 | Nc1ncnc2c1ncn2C1O[C@H](COP(=O)(O)OP(=O)(O)OCC2CCCN2)[C@@H](O)[C@H]1O (stereo partly drawn) [ADENOSINE DIPHOSPHATE (HYDROXYMETHYL)PYRROLIDINE] |
